ChEMBL document CHEMBL5390295, “Isolinderalactone Ameliorates the Pathology of Alzheimer's Disease by Inhibiting the JNK Signaling Pathway” (2023)
The source made the active and inactive calls. No cut-off for these calls is given here.

How the values were obtained:
Mus musculus [1] = experiment: Anti-alzheimer activity in hippocampus of APP/PS1 dE9 double transgenic mouse model assessed as increase in the level of Bcl-2 at 10 mg/kg, ip administered once daily for 30 consecutive days by Western blot analysis; type: functional, organism-based; settings: time 30.0 day
How it was run: (§1)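 Hippocampal homogenates from dosed APP/PS1 mice were extracted in RIPA and protein measured by BCA. Samples were run by SDS electrophoresis, transferred to 0.22 μm PVDF for 90 min, blocked with 5% BSA in TBST for 2 h at RT, and probed with primaries 1:1000 overnight at 4 °C. HRP secondary was applied for 2 h at RT.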

Mus musculus [2] = experiment: Anti-alzheimer activity in hippocampus of APP/PS1 dE9 double transgenic mouse model assessed as reduction in glial cell aggregation at 1 to 10 mg/kg, ip administered once daily for 30 consecutive days by immunofluorescence staining; type: functional, organism-based; settings: dose 1-10 mg/kg, time 30.0 day
How it was run: (§2)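 Brains from dosed female APP/PS1 mice (10 months) were fixed in 4% paraformaldehyde at 4 °C for 24–48 h, taken through a sucrose gradient and OCT, and cut into 15 μm sections. Sections were permeabilized with 0.3% Triton X-100, blocked in 10% BSA for 1 h, and incubated with primary antibody overnight at 4 °C (1:200). Secondary was 1:500 for 1 h at 25 °C, with DAPI counterstain and confocal imaging, in triplicate.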

Mus musculus [3] = experiment: Anti-alzheimer activity in cortex of APP/PS1 dE9 double transgenic mouse model assessed as reduction in neuronal apoptosis at 1 to 10 mg/kg, ip administered once daily for 30 consecutive days by immunofluorescence analysis; type: functional, organism-based; settings: dose 1-10 mg/kg, time 30.0 day; how it was run: as §2
Mus musculus [4] = experiment: Anti-alzheimer activity against mouse model APP/PS1 dE9 double transgenic mouse model assessed as improvement in average movement speed at 1 to 10 mg/kg, ip administered once daily for 30 consecutive days measured on day 1 by novel object recognition test; type: functional, organism-based; settings: dose 1-10 mg/kg, time 31.0 day
Mus musculus [5] = experiment: Anti-alzheimer activity in hippocampus of APP/PS1 dE9 double transgenic mouse model assessed as reduction in amyloid beta plaque deposition at 1 to 10 mg/kg, ip administered once daily for 30 consecutive days by immunofluorescence staining; type: functional, organism-based; settings: dose 1-10 mg/kg, time 30.0 day; how it was run: as §2
PC-12 [6] = experiment: Neuroprotective activity against Abeta1-42 induced rat PC12 cells assessed as increase in cell viability at 10 uM preincubated for 3 hrs followed by Abeta1-42 induction and measured after 24 hrs by MTT assay; type: functional, cell-based; settings: time 27.0 hrs
How it was run: (§3)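 PC12 cells were seeded at 5×10^3/well and pretreated 3 h with test compound (range or 10 μM), with or without SP600125 1.25 μM for 0.5 h beforehand. Cells were then exposed to 10 μM Aβ1–42 oligomers for 24 h. MTT 0.5 mg/mL was added for 3–4 h, formazan dissolved in DMSO, and absorbance read at 570 nm. Viability is given as % of control.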

PC-12 [7] = experiment: Neuroprotective activity against in Abeta1-42 induced rat PC12 cells assessed as effect on cleaved caspase-3 level at 10 uM preincubated for 3 hrs followed by Abeta1-42 induction and measured after 24 hrs in the presence of SP600125 by Western blot analysis; type: functional, cell-based; settings: time 27.0 hrs
How it was run: (§4)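 Aβ1–42 challenge in PC12 cells was 10 μM for 24 h after 3 h pretreatment at 10 μM. SP600125 (1.25 μM) was added 0.5 h before pretreatment where used. Cells were lysed in RIPA and protein measured by BCA. Blotting used PVDF transfer, 5% BSA/TBST block for 2 h, primaries 1:1000 overnight at 4 °C, and HRP secondary for 2 h. Bcl-2/Bax ratio and band intensities were quantified.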

PC-12 [8] = experiment: Neuroprotective activity in rat PC12 cells assessed as reversal of Abeta1-42 decreased in Bcl-2 expression level at 10 uM preincubated for 3 hrs followed by Abeta1-42 induction and measured after 24 hrs by Western blot analysis; type: functional, cell-based; settings: time 27.0 hrs; how it was run: as §4
PC-12 [9] = experiment: Neuroprotective activity against Abeta1-42 induced rat PC12 cells assessed as […] at 1.25 to 10 uM preincubated for 3 hrs followed by Abeta1-42 induction and measured after 24 hrs by MTT assay; type: functional, cell-based; settings: dose 1.25-10 µM, time 27.0 hrs; how it was run: as §3
PC-12 [10] = experiment: Neuroprotective activity in rat PC12 cells assessed as reversal of Abeta1-42 induced caspase-3 activation at 10 uM preincubated for 3 hrs followed by Abeta1-42 induction and measured after 24 hrs by Western blot analysis; type: functional, cell-based; settings: time 27.0 hrs
How it was run: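 PC12 cells (DMEM, 10% FBS, 37 °C, 5% CO2) pretreated 3 h, then given 10 μM Aβ1–42 oligomer (10 mM DMSO stock aged 7 days at 37 °C, diluted in medium) for 24 h. RIPA lysates were blotted on PVDF, blocked in 5% BSA/TBST, and probed overnight at 4 °C for cleaved caspase-3 (1:1000), then HRP secondary. Band intensity was quantified; mean ± SEM of three experiments.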

PC-12 [11] = experiment: Induction of apoptosis in Abeta1-42 induced rat PC12 cells assessed as necrosis at 10 uM preincubated for 3 hrs followed by Abeta1-42 induction and measured after 24 hrs by Annexin V-FITC/PI staining based flow cytometry analysis (reference value: 0.0%); type: functional; settings: time 27 hrs
PC-12 [12] = experiment: Neuroprotective activity against in Abeta1-42 induced rat PC12 cells assessed as effect on ERK protein level at 10 uM preincubated for 3 hrs followed by Abeta1-42 induction and measured after 24 hrs by Western blot analysis; type: functional, cell-based; settings: time 27.0 hrs; how it was run: as §4
Mus musculus [13] = experiment: Anti-alzheimer activity in hippocampus of APP/PS1 dE9 double transgenic mouse model assessed as decrease in the level of caspase-3 activation at 10 mg/kg, ip administered once daily for 30 consecutive days by Western blot analysis; type: functional, organism-based; settings: time 30.0 day; how it was run: as §1
Mus musculus [14] = experiment: Anti-alzheimer activity against APP/PS1 dE9 double transgenic mouse model assessed as increase in platform crossings at 10 mg/kg, ip administered once daily for 30 consecutive days […] by morris water maze test; type: functional, organism-based
How it was run: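 Female APP/PS1 mice, 10 months old, about 30 g, 10 per group. Dosing was intraperitoneal in 1× PBS, once daily for one month (1 or 10 mg/kg test; 5 mg/kg donepezil). WT and untreated APP/PS1 controls got PBS. Morris water maze: training days 1–4, averaged escape latency. Day-5 probe trial ran 60 s with the platform removed, recording platform crossings and time per quadrant. Mean ± SEM.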

PC-12 [15] = experiment: Neuroprotective activity against rat PC12 cells assessed as reversal of Abeta1-42 induced Bax expression at 10 uM preincubated for 3 hrs followed by Abeta1-42 induction and measured after 24 hrs by Western blot analysis; type: functional, cell-based; settings: time 27.0 hrs; how it was run: as §4
Mus musculus [16] = experiment: Anti-alzheimer activity in hippocampus of APP/PS1 dE9 double transgenic mouse model assessed as increase in the level of PSD95 at 10 mg/kg, ip administered once daily for 30 consecutive days by Western blot analysis; type: functional, organism-based; settings: time 30.0 day; how it was run: as §1
PC-12 [17] = experiment: Induction of apoptosis in Abeta1-42 induced rat PC12 cells assessed as late apoptosis at 10 uM preincubated for 3 hrs followed by Abeta1-42 induction and measured after 24 hrs by Annexin V-FITC/PI staining based flow cytometry analysis (reference value: 0.7%); type: functional; settings: time 27 hrs
PC-12 [18] = experiment: Neuroprotective activity against Abeta1-42 induced rat PC12 cells assessed as increase in cell viability at 10 uM preincubated for 3 hrs followed by Abeta1-42 induction and measured after 24 hrs in the presence of SP600125 by MTT assay; type: functional, cell-based; settings: time 27.0 hrs; how it was run: as §3

C=C[C@@]1(C)Cc2occ(C)c2[C@@H]2OC(=O)C(=C)[C@@H]21 [ISOLINDERALACTONE]
Activity (Mus musculus [1]): Active
Activity (Mus musculus [2]): Active
Activity (Mus musculus [3]): Active
Activity (Mus musculus [4]): Active
Activity (Mus musculus [5]): Active
Activity (PC-12 [6]): Active
Activity (PC-12 [7]): inactive
Activity (PC-12 [8]): Active
Activity (PC-12 [9]): Active
Activity (PC-12 [10]): Active
Activity (PC-12 [11]): 0%
Activity (PC-12 [12]): inactive
Activity (Mus musculus [13]): Active
Activity (Mus musculus [14]): Active
Activity (PC-12 [15]): Active
Activity (Mus musculus [16]): Active
Activity (PC-12 [17]): 0.4%
Activity (PC-12 [18]): inactive
